# From ChEMBL document CHEMBL1148789, “Synthesis and biological activities of new checkpoint kinase 1 inhibitors structurally related to granulatimide” (J Med Chem, 2007)
# The source made the active and inactive calls. No cut-off for these calls is given here.
# Assays:
# [1] = molecular target: T1, Serine/threonine-protein kinase Chk1 (Homo sapiens) (UniProt O14757); assay: Inhibition of human Chk1 expressed in Sf9 cells at 10 uM
# T1 sequence (whole entry): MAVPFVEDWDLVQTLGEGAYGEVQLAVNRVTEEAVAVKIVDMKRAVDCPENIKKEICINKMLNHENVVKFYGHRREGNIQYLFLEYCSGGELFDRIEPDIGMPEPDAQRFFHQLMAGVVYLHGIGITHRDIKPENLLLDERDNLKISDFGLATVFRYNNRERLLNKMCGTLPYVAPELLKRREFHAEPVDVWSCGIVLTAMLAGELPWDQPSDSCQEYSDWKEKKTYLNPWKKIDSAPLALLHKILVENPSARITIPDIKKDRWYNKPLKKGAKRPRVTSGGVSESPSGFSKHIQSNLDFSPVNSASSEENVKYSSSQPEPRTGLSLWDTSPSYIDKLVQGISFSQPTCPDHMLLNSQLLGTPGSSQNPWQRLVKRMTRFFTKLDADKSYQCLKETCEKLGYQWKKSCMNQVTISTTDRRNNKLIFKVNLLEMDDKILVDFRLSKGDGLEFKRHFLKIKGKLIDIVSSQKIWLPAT
# Summary of the method: (§1)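 Full-length human Chk1 with an N-terminal GST tag, purified from baculovirus-infected Sf9 cells or purchased. Stopped with orthophosphoric acid and captured on phosphocellulose filters for scintillation counting. Percent inhibition at 10 µM; IC50 from 12 concentrations over 6 logs, duplicate points averaged.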
# [2] = molecular target: T2, Serine/threonine-protein kinase Chk1 (Homo sapiens, UniProt O14757); assay: Inhibition of human Chk1 expressed in Sf9 cells; summary of the method: as §1
# T2 sequence (O14757 whole entry): T1 sequence (whole entry)
# HCT-116 = assay: Antiproliferative activity against human HCT116 cells […] by microculture tetrazolium assay; assay type: functional, cell-based
# Summary of the method: (§2)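 Human HCT116, human HT29 and murine L1210 tumour cells grown in RPMI 1640 with 10% fetal calf serum, 2 mM L-glutamine, penicillin/streptomycin and 10 mM HEPES pH 7.4. Compounds were taken from 10^-2 M DMSO stocks, diluted 1/100 in RPMI, and cells were exposed continuously to graded concentrations for four doubling times. MTT was added for 4 h at 37 °C and the formazan dissolved in DMSO. IC50 is the concentration lowering optical density 50% versus untreated cells.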
# HT-29 = assay: Antiproliferative activity against human HT29 cells […] by microculture tetrazolium assay; assay type: functional, cell-based; summary of the method: as §2
# [3] = molecular target: T3, Proto-oncogene tyrosine-protein kinase Src (Homo sapiens, UniProt P12931); assay: Inhibition of Src
# T3 sequence (P12931 2-536 limits assumed): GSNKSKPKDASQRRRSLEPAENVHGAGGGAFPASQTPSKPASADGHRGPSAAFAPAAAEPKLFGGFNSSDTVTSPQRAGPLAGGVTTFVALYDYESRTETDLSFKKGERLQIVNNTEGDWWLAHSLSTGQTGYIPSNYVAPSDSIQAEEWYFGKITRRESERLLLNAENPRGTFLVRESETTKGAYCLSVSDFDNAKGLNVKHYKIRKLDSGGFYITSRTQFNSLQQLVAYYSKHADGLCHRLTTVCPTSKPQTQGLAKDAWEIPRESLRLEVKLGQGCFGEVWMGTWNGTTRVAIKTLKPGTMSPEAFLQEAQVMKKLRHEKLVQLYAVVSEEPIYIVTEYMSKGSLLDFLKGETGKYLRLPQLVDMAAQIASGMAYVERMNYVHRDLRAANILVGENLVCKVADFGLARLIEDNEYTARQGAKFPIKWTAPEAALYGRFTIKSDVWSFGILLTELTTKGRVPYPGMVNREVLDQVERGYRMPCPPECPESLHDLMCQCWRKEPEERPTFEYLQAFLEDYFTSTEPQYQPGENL
# Summary of the method: (§3)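 Started by adding cosubstrate (40 µM ATP stock with [33P]γ-ATP); 20 min at 30 °C. Stopped with 0.85% orthophosphoric acid, filtered on phosphocellulose, washed, then scintillation counted. Percent inhibition at 10 µM; IC50 reported.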
# [4] = molecular target: T3, Proto-oncogene tyrosine-protein kinase Src; assay: Inhibition of Src at 10 uM; summary of the method: as §3
# L1210 = assay: Antiproliferative activity against mouse L1210 cells after four doubling times by microculture tetrazolium assay
# [5] = molecular target: Casein kinase II subunit alpha (Homo sapiens) (UniProt P68400); assay: Residual activity of CK2 at 1 uM
# Sequence of Casein kinase II subunit alpha (Homo sapiens) (P68400 whole entry, looked up): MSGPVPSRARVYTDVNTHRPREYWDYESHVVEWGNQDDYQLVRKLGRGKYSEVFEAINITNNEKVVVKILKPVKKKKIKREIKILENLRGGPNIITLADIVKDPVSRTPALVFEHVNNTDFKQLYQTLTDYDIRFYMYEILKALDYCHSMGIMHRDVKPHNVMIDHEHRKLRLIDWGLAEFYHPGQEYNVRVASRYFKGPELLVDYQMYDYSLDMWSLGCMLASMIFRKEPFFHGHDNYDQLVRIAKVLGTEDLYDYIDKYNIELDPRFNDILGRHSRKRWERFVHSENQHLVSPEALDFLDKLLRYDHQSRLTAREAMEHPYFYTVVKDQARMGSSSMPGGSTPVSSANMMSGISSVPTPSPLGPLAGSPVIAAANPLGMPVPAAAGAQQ
# Homo sapiens [6] = organism: Homo sapiens; assay: Residual activity of PKA at 1 uM
# [7] = molecular target: T1, Serine/threonine-protein kinase Chk1 (Homo sapiens); assay: Residual activity of Chk1 at 1 uM
# [8] = molecular target: RAF proto-oncogene serine/threonine-protein kinase (Homo sapiens) (UniProt P04049); assay: Residual activity of cRAF at 1 uM
# Sequence of RAF proto-oncogene serine/threonine-protein kinase (Homo sapiens) (P04049 whole entry): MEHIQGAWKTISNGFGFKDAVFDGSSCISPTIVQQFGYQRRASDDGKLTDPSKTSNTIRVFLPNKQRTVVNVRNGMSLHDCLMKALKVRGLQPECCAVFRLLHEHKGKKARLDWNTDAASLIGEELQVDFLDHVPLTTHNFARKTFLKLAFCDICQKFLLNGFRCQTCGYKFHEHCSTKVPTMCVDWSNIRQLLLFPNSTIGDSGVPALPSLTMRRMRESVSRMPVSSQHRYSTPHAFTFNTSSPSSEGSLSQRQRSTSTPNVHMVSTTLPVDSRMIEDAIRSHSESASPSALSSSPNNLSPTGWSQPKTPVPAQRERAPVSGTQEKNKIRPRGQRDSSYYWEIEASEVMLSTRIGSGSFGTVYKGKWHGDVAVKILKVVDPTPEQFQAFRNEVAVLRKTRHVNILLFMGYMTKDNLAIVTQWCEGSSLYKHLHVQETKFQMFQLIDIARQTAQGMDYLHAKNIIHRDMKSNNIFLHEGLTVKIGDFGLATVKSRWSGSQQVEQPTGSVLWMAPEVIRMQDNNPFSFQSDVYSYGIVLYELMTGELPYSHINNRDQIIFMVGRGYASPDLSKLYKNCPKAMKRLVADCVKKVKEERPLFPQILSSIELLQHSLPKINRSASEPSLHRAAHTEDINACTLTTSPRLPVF
# [9] = molecular target: Dual specificity mitogen-activated protein kinase kinase 1 (Homo sapiens) (UniProt Q02750); assay: Residual activity of MEK1 at 1 uM
# Homo sapiens [10] = organism: Homo sapiens; assay: Residual activity of CaMKII at 1 uM
# [11] = molecular target: Ribosomal protein S6 kinase beta-1 (Homo sapiens) (UniProt P23443); assay: Residual activity of p70S6K at 1 uM
# Sequence of Ribosomal protein S6 kinase beta-1 (Homo sapiens) (P23443 whole entry, looked up): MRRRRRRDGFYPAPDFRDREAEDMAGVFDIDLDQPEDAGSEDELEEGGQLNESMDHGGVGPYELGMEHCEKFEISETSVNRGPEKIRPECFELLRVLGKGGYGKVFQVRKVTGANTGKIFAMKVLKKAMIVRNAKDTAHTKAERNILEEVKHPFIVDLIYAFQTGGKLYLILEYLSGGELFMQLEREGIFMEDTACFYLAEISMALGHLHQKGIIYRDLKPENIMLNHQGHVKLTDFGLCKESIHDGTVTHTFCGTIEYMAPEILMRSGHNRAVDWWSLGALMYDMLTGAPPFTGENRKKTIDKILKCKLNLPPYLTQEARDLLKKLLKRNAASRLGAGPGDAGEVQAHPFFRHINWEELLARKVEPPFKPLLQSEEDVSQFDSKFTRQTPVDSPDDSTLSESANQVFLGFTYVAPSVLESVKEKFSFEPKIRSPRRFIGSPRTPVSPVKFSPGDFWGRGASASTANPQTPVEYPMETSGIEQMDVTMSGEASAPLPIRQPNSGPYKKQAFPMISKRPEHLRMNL
# [12] = molecular target: Cyclin-dependent kinase 5/CDK5 activator 1 (Homo sapiens) (UniProt Q00535+Q15078); assay: Residual activity of CDK5/p25 at 1 uM
# [13] = molecular target: MAP kinase-activated protein kinase 2 (Homo sapiens) (UniProt P49137); assay: Residual activity of MAPKAPK2 at 1 uM
# Sequence of MAP kinase-activated protein kinase 2 (Homo sapiens) (P49137 whole entry, looked up): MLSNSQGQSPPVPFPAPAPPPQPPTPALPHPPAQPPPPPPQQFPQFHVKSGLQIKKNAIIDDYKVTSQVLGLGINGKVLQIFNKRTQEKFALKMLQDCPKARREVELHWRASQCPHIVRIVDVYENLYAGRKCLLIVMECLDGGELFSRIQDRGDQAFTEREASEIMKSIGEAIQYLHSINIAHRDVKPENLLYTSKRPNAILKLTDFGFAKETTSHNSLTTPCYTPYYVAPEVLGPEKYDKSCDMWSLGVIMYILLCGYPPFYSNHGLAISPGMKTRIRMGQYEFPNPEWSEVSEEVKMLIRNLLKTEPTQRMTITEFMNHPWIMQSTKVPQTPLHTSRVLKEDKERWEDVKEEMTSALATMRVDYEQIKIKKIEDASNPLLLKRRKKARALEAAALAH
# Homo sapiens [14] = organism: Homo sapiens; assay: Residual activity of CDK1/cyclin B at 1 uM
# Homo sapiens [15] = organism: Homo sapiens; assay: Residual activity of CDK7/cyclin H at 1 uM
# [16] = molecular target: Mitogen-activated protein kinase 1 (Homo sapiens) (UniProt P28482); assay: Inhibition of MAPK1 at 1 uM; values are per cent of control
# Sequence of Mitogen-activated protein kinase 1 (Homo sapiens) (P28482 whole entry): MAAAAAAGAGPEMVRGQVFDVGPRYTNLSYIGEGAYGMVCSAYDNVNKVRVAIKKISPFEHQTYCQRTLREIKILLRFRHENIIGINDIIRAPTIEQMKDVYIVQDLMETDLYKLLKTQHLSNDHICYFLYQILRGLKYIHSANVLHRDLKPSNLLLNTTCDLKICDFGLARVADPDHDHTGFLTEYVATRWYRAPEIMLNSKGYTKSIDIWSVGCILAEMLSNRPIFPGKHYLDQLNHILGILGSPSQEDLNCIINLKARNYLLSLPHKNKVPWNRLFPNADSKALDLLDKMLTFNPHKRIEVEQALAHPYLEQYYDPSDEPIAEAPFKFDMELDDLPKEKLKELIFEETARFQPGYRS
# [17] = molecular target: RAC-alpha serine/threonine-protein kinase (Homo sapiens) (UniProt P31749); assay: Inhibition of PKBalpha at 1 uM; values are per cent of control
# Sequence of RAC-alpha serine/threonine-protein kinase (Homo sapiens) (P31749 whole entry): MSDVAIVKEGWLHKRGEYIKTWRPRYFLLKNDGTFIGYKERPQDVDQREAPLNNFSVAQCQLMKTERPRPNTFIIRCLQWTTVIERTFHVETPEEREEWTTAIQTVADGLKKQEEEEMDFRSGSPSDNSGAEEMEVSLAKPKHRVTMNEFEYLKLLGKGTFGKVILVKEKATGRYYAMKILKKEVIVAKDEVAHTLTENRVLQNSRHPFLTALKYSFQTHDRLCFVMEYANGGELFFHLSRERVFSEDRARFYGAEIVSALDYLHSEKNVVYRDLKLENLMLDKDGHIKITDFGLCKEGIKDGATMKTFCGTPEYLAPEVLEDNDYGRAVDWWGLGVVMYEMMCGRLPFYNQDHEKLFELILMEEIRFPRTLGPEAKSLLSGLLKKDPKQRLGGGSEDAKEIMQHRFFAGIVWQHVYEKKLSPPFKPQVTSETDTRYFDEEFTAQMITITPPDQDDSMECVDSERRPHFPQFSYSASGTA
# [18] = molecular target: Protein kinase C alpha type (Homo sapiens) (UniProt P17252); assay: Inhibition of PKCalpha at 1 uM; values are per cent of control
# [19] = molecular target: Casein kinase I isoform delta (Homo sapiens) (UniProt P48730); assay: Inhibition of CK1delta at 1 uM; values are per cent of control
# Sequence of Casein kinase I isoform delta (Homo sapiens) (P48730 whole entry, looked up, canonical isoform): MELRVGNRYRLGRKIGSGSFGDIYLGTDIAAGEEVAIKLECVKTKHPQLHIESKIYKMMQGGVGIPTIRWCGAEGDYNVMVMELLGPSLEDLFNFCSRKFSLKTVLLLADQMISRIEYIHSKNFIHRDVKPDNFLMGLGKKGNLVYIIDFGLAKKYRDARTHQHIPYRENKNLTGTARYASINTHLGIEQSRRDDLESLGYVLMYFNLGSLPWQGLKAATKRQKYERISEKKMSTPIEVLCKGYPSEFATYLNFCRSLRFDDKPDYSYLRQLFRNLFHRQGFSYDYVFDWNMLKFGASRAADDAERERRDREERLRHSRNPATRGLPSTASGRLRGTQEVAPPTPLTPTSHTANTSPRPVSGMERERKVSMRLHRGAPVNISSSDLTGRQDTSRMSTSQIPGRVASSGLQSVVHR
# [20] = molecular target: Glycogen synthase kinase-3 beta (Homo sapiens) (UniProt P49841); assay: Inhibition of GSK3-beta at 1 uM; values are per cent of control
# Sequence of Glycogen synthase kinase-3 beta (Homo sapiens) (P49841 whole entry, looked up): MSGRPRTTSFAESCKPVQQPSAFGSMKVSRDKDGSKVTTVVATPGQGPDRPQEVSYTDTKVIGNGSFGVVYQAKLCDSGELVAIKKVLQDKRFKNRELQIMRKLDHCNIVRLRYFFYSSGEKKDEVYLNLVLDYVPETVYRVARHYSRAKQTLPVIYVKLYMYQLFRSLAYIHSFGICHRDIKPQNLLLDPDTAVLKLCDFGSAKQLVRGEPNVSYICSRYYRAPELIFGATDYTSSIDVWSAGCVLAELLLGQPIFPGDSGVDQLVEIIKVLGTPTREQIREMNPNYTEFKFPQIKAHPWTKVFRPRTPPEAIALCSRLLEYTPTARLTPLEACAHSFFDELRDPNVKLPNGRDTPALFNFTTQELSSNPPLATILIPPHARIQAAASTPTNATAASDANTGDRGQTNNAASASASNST
# [21] = molecular target: Glycogen synthase kinase-3 alpha (Homo sapiens) (UniProt P49840); assay: Inhibition of GSK3-alpha at 1 uM; values are per cent of control
# Homo sapiens [22] = organism: Homo sapiens; assay: Inhibition of CDK2/cyclin A at 1 uM; values are per cent of control
# [23] = molecular target: CDK9/cyclin T1 (Homo sapiens) (UniProt O60563+P50750); assay: Inhibition of CDK9/cyclin T1 at 1 uM; values are per cent of control
Structure (SMILES),inhibition [1] [%],IC50 [2] [µM],IC50 (HCT-116) [µM],IC50 (HT-29) [µM],inhibition [4] [%],other results
O=C1NC(=O)c2c1c1c(O)ccc(OS(=O)(=O)O)c1c1[nH]c3ccccc3c21,62,1.79,> 50,46,,
O=C1NC(=O)c2c1c1c(O)ccc(O)c1c1[nH]c3ccc(O)cc3c21,94,0.023,2.7,26.4,83.5,IC50 [3]: 5.4 µM; IC50 (L1210): 1.4 µM
O=C1NC(=O)c2c1c1c(c3[nH]c4ccccc4c23)C(=O)CCC1,15.3,,1.1,15.5,8.5,
Cc1ccc2[nH]c3c4c(=O)ccc(=O)c4c4c(=O)[nH]c(=O)c4c3c2c1,86,0.107,0.7,20.6,52.5,
O=c1[nH]c(=O)c2c1c1[nH]c3ccccc3c1c1c(=O)[nH]c(=O)c21 [BIS-IMIDE A],94.4,0.02,,,,Activity [4]: inactive
O=c1ccc(=O)c2c1c1[nH]c3ccccc3c1c1c(=O)[nH]c(=O)c21,86,0.269,,,,
CC(C)(C)C(=O)Oc1ccc(O)c2c3c(c4c5ccccc5[nH]c4c12)C(=O)NC3=O,66,3.7,8.76,7.28,,

# Continued by falling IC50 [2], values first:
inhibition [1] [%],IC50 [2] [µM],IC50 (HCT-116) [µM],IC50 (HT-29) [µM],inhibition [4] [%],Structure (SMILES),other results
93,0.904,17.5,46.4,35,O=C1NC(=O)c2c1c1c(O)cccc1c1[nH]c3ccccc3c21,
70,0.893,> 40,50,,Cc1ccc2[nH]c3c4c(OS(=O)(=O)O)ccc(O)c4c4c(c3c2c1)C(=O)NC4=O,
96,0.311,,,2.5,O=C1NC(=O)c2c1c1c(O)ccc(O)c1c1[nH]c3ccccc3c21,
99,0.161,1.6,3.8,,Cc1ccc2[nH]c3c4c(O)ccc(O)c4c4c(c3c2c1)C(=O)NC4=O,residual activity [5]: 108%; residual activity (Homo sapiens [6]): 117%; residual activity [7]: 12%; residual activity [8]: 93%; residual activity [9]: 96%; residual activity (Homo sapiens [10]): 34%; residual activity [11]: 42%; residual activity [12]: 28%; residual activity [13]: 57%; residual activity (Homo sapiens [14]): 86%; residual activity (Homo sapiens [15]): 90%; residual activity [16]: 95%; residual activity [17]: 87%; residual activity [18]: 102%; residual activity [19]: 100%; residual activity [20]: 60%; residual activity [21]: 32%; residual activity (Homo sapiens [22]): 69%; residual activity [23]: 117%
,0.081,,,58,O=C1NC(=O)c2c1c1[nH]cnc1c1[nH]c3ccccc3c21 [GRANULATIMIDE],IC50 [3]: 0.35 µM
72,0.043,9.7,16.1,,O=C1CCc2c1c1c(c3c2[nH]c2ccccc23)C(=O)NC1=O,Activity [4]: inactive; IC50 (L1210): 58.4 µM
95,0.027,15.4,50.6,63,O=c1ccc(=O)c2c1c1[nH]c3ccc(O)cc3c1c1c(=O)[nH]c(=O)c21,residual activity [5]: 92%; residual activity (Homo sapiens [6]): 103%; residual activity [7]: 22%; residual activity [8]: 102%; residual activity [9]: 98%; residual activity (Homo sapiens [10]): 40%; residual activity [11]: 27%; residual activity [12]: 33%; residual activity [13]: 73%; residual activity (Homo sapiens [14]): 85%; residual activity (Homo sapiens [15]): 87%; residual activity [16]: 77%; residual activity [17]: 87%; residual activity [18]: 66%; residual activity [19]: 16%; residual activity [20]: 19%; residual activity [21]: 3%; residual activity (Homo sapiens [22]): 62%; residual activity [23]: 61%; IC50 (L1210): 8.4 µM
